Assay results of several laboratories.
Lines come from different studies, so protocols differ.

NCCC(=O)Nc1cccc(/N=c2\cc(-c3ccc4c(c3)OCO4)oc3ccccc23)c1 — inhibition (MOLM-13; cell growth or viability, CCK-8; 1 µM): 8.47%
CCCCCCCCCCCCCCCCCCOc1cccc(CC(=O)OCC[N+](C)(C)C)c1 — inhibition (NCI-H23; cell growth or viability, SRB; 10 µM): 11%
Cc1c(Cl)c(=O)oc2cc(OCCCCSC#N)ccc12 — GI50 (SW1573; cell growth or viability, SRB): 5.8 µM
Cc1cnc(CNC(=O)c2c(=O)c3ccc(N4CCCN(C)CC4)nc3n3c2sc2ccccc23)cn1 — IC50 (C6661; cell growth or viability, MTS; 72 h): 0.5 µM
COCCC(=O)Nc1ccccc1/N=c1\cc(-c2ccc3nc(N)oc3c2)oc2ccccc12 — inhibition (MOLM-13; cell growth or viability, CCK-8; 1 µM): 2.66%
CCCCCCCCCCCCCCCCCCOc1ccccc1CC(=O)OCC[N+]1(C)CCCC1 — inhibition (NCI-H23; cell growth or viability, SRB; 10 µM): 91.5%
COc1ccc2/c(=N/c3ccccc3NC(=O)[C@@H](N)C(C)(C)C)cc(-c3ccc4c(c3)OCO4)oc2c1 — inhibition (MOLM-13; cell growth or viability, CCK-8; 1 µM): 4.55%
CCCCCCCCCCCCCCCCCCOc1ccccc1CC(=O)OCC[N+](CC)(CC)CC — inhibition (NCI-H23; cell growth or viability, SRB; 10 µM): 86.9%
COc1ncnc(C2CC2)c1-c1ncc2cnn(Cc3ccc(-c4nc(C(F)(F)F)cn4C(C)C)cc3)c2n1 — viability (CHP-212; cell growth or viability, SRB; 6.25 µM): 87.2%
C[C@@H]1COCCN1c1cc(C2([S@](C)(=N)=O)CC2)nc(-c2cc[nH]c3nccc2-3)n1 — IC50 (CT26; cell growth or viability, ATP luminescence; 48 h): 8.64 µM
NCCC(=O)Nc1ccccc1/N=c1\cc(-c2ccc3nc(N)oc3c2)oc2ccccc12 — inhibition (MOLM-13; cell growth or viability, CCK-8; 1 µM): 60.4%
C#Cc1cccc(Nc2ncnc3cc(OCCOC)c(OCCOC)cc23)c1 — IC50 (Bel-7402; cell growth or viability, MTT; 48 h): > 20 µM
C=C(C)[C@@H]1CC[C@]2(C)CC[C@]3(C)[C@H](CC[C@@H]4[C@@]5(C)CC[C@H](O)C(C)(C)[C@@H]5CC[C@]43C)[C@@H]12 — inhibition (SIM-A9; NO release, inhibitor, Griess; 106.7 µM, LPS-stimulated): 1.81%
NCCC(=O)Nc1ccc(/N=c2\cc(-c3ccc4c(c3)OCO4)oc3ccccc23)cc1 — inhibition (MOLM-13; cell growth or viability, CCK-8; 1 µM): 3.6%
CC(=O)O[C@H]1C(=O)[C@@]2(C)[C@H]([C@H](OC(=O)c3ccccc3)[C@]3(O)C[C@H](OC(=O)[C@H](O)[C@@H](NC(=O)c4ccccc4)c4ccccc4)C(C)=C1C3(C)C)[C@]1(OC(C)=O)CO[C@@H]1C[C@@H]2O — viability (CHP-212; cell growth or viability, SRB; 10 µM): 5.97%
CCCCCCCCCCCCCCCCCCOc1ccccc1CC(=O)OCC[N+]1(C)CCOCC1 — inhibition (NCI-H23; cell growth or viability, SRB; 10 µM): 33.5%
CC(C)C[C@H](NC(=O)[C@H](Cc1ccccc1)NC(=O)c1cnccn1)B(O)O — viability (CHP-212; cell growth or viability, SRB; 0.3704 µM): 88%
NCC(=O)Nc1ccccc1/N=c1\cc(-c2ccc3c(c2)OCCO3)oc2ccccc12 — inhibition (MOLM-13; cell growth or viability, CCK-8; 1 µM): -2.55%
O=C(C[C@@H](C(F)F)n1ccc(F)n1)N1CCC(O)(Cn2cnc3c(cnn3-c3ccc(F)cc3)c2=O)CC1 — viability (CHP-212; cell growth or viability, SRB; 82.3 nM): 47.2%
CCCCCCCCCCCCCCCCCCOc1cccc(CC(=O)OCC[N+](CC)(CC)CC)c1 — inhibition (NCI-H23; cell growth or viability, SRB; 10 µM): 64.3%
C(=N\Nc1cc(N/N=C/c2cccc3cccnc23)ncn1)/c1cccc2cccnc12 — IC50 (Bel-7402; cell growth or viability, MTT; 48 h): 17.6 µM
